Type in all cases: functional
Assay [1] has as its system Candida albicans. Put plainly: Antibiofilm activity against Candida albicans 17a18 by two dimensional checkerboard dilution method in presence of ibuprofen. Put shortly:
(§1)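 Preformed 48 h disk biofilms (RPMI 1640, MOPS pH 7, 37 °C), PBS-washed, exposed 24 h at 37 °C on rocker to two-dimensional checkerboard of anidulafungin plus NSAID in RPMI; NSAID final 0.1 µM to 100 mM. XTT reduction at 490 nm; SMIC = combination giving 50% metabolic reduction versus drug-free control; FIC index calculated; triplicate on different days.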

Assay [2] concerns Meyerozyma guilliermondii. Put plainly: Antibiofilm activity against Candida guilliermondii a410 by two dimensional checkerboard dilution method in presence of aspirin. Put shortly:
(§2)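 Biofilms were grown on PVC disks from 2 ml of a 1·10^6 cfu/ml cell suspension. Adhesion ran 1.5 h at 37 °C with shaking at 100 rpm. Disks were PBS-washed, then matured 48 h at 37 °C in RPMI 1640 (MOPS, pH 7). Biofilms were washed again and given 24 h at 37 °C of anidulafungin/NSAID checkerboard combinations (NSAID final 0.1 µM–100 mM). Read-out was XTT-menadione (2 h, 37 °C, 490 nm). SMIC was defined as 50% reduction versus drug-free control, from which FICI was calculated. Triplicates were run on different days.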

In assay [3] the test system is Meyerozyma guilliermondii. Put plainly: Antibiofilm activity against Candida guilliermondii a83 assessed as fractional inhibitory concentration by two dimensional checkerboard dilution method in presence of aspirin. Put shortly:
as §2

The subject of assay [4] is Meyerozyma guilliermondii. Put plainly: Antibiofilm activity against Candida guilliermondii ATCC 6260 assessed as fractional inhibitory concentration by two dimensional checkerboard dilution method in presence of ibuprofen. Put shortly:
as §1

Assay [5] has as its system Candida albicans. In words: Antibiofilm activity against Candida albicans ATCC 24433 after 48 hrs by XTT reduction assay relative to control. Set-up: scale not given: the % may be the effect or the level left. The essentials: (§3)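 Biofilms grown on autoclaved PVC disks: 1·10^6 cfu ml-1 cells, adhesion 1.5 h at 37 °C shaking 100 rpm, PBS wash, then 48 h at 37 °C in RPMI 1640 (MOPS, pH 7). Metabolic activity read by XTT–menadione reduction, 2 h at 37 °C, supernatant formazan at 490 nm, relative to drug-free control; triplicate on different days.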
In general terms: Tetrazolium dyes change colour on reduction, which living cells bring about.

Assay [6] deals with Meyerozyma guilliermondii. Put plainly: Antibiofilm activity against Candida guilliermondii ATCC 6260 by two dimensional checkerboard dilution method in presence of ibuprofen. The essentials:
as §1

Assay [7] deals with Candida albicans. In words: Antibiofilm activity against Candida albicans 17a18 after 48 hrs by XTT reduction assay relative to control. Set-up: scale not given: the % may be the effect or the level left. The essentials:
as §3

The subject of assay [8] is Meyerozyma guilliermondii. Put plainly: Antibiofilm activity against Candida guilliermondii a410 assessed as fractional inhibitory concentration by two dimensional checkerboard dilution method in presence of ibuprofen. The essentials:
as §2

Assay [9] relates to Candida albicans. In words: Antibiofilm activity against Candida albicans ATCC 10231 assessed as fractional inhibitory concentration by two dimensional checkerboard dilution method in presence of diclofenac. The essentials:
as §1

Assay [10] has as its system Candida albicans. In words: Antibiofilm activity against Candida albicans ATCC 24433 assessed as fractional inhibitory concentration by two dimensional checkerboard dilution method in presence of ibuprofen. Put shortly: as §1
The next assay deals with Nakaseomyces glabratus. Put plainly: Antibiofilm activity against Candida glabrata ATCC 15126 by two dimensional checkerboard dilution method in presence of aspirin. The essentials: as §1
Assay [11] concerns Candida albicans. In words: Antibiofilm activity against Candida albicans 17a18 assessed as fractional inhibitory concentration by two dimensional checkerboard dilution method in presence of diclofenac. The essentials:
as §1

Assay [12] concerns Candida albicans. Put plainly: Antibiofilm activity against Candida albicans ATCC 10231 by two dimensional checkerboard dilution method in presence of ibuprofen. Put shortly:
as §1

For assay [13], the system named is Meyerozyma guilliermondii. Put plainly: Antibiofilm activity against Candida guilliermondii a83 assessed as fractional inhibitory concentration by two dimensional checkerboard dilution method in presence of diclofenac. Put shortly: as §2
Assay [14] deals with Candida albicans. In words: Antibiofilm activity against Candida albicans ATCC 24433 at 1 mM after 24 hrs by XTT reduction assay relative to control. On the set-up: scale not given: the % may be the effect or the level left. Put shortly:
(§4)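 Biofilms grown on sterilized PVC disks: 1·10^6 cfu/ml Candida cells adhered for 1.5 h at 37 °C with shaking, washed with PBS, then matured 48 h at 37 °C in RPMI 1640 (MOPS, pH 7). Preformed biofilms were washed and exposed to drug, alone or in two-dimensional checkerboard combination, in RPMI 1640 for 24 h at 37 °C on a rocker.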

For assay [15], the system named is Meyerozyma guilliermondii. Put plainly: Antibiofilm activity against Candida guilliermondii ATCC 6260 at 1 mM after 24 hrs by XTT reduction assay relative to control. Set-up: scale not given: the % may be the effect or the level left. Put shortly:
as §4

The subject of assay [16] is Meyerozyma guilliermondii. Put plainly: Antibiofilm activity against Candida guilliermondii ATCC 6260 at 0.2 mM after 24 hrs by XTT reduction assay relative to control. On the set-up: scale not given: the % may be the effect or the level left. Put shortly:
as §4

On to `CCCCCOc1ccc(-c2ccc(-c3ccc(C(=O)N[C@@H]4C[C@@H](O)[C@@H](O)NC(=O)[C@@H]5[C@@H](O)[C@@H](C)CN5C(=O)[C@H]([C@@H](C)O)NC(=O)[C@H]([C@H](O)[C@@H](O)c5ccc(O)cc5)NC(=O)[C@@H]5C[C@@H](O)CN5C(=O)[C@H]([C@H](C)O)NC4=O)cc3)cc2)cc1`, for which the MIC in the assay with Candida albicans [1] came to 0.4 µg/mL; in assay [2] it was 0.1 µg/mL; in [6], 0.4 µg/mL; in the assay with Nakaseomyces glabratus it was 0.1 µg/mL; in the assay on Candida albicans [12], 0.4 µg/mL. The Ratio is 0.05 in assay [3]; 0.2 in assay [4]; 0.2 in [8]; 0.05 in the assay on Candida albicans [9]; 0.2 in the assay with Candida albicans [10]; 0.05 in the assay with Candida albicans [11]. Also, the Ratio in [13] came to 0.1. Also, the Activity came to 25.06% with Candida albicans [5] and 29.31% in the assay with Candida albicans [7].
With `CC(=O)Oc1ccccc1C(=O)O` [ASPIRIN], the Activity in the assay on Candida albicans [14] is 48.75%; in assay [15], 54.12%.
For the compound `CC(C)Cc1ccc(C(C)C(=O)O)cc1` (configuration not stated) [IBUPROFEN], the Activity in assay [16] was 64.43%.

Source of the values: ChEMBL document CHEMBL3758165, “In vitro interactions between anidulafungin and nonsteroidal anti-inflammatory drugs on biofilms of Candida spp” (2016).
